ChEMBL document CHEMBL2157880, “Synthesis, antimycobacterial and antibacterial activity of ciprofloxacin derivatives containing a N-substituted benzyl moiety” (2012)
≈ marks a conversion by molar mass, not a printed value.

Experiments:
Assay type in all cases: functional
[1] = system: Mycobacterium tuberculosis; test: Antimycobacterial activity against Mycobacterium tuberculosis H37Rv ATCC 27294 by microplate alamar blue assay
Outline: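 Microplate Alamar Blue fluorescence assay on strain H37Rv ATCC 27294. MIC was the lowest concentration cutting fluorescence by ≥90% against the mean of replicate bacterium-only controls.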

Staphylococcus aureus [2] = test: Antibacterial activity against Staphylococcus aureus ATCC 2592 after 18 to 24 hrs by NCCLS method
Outline: (§1)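 Standard NCCLS (M100-S11) MIC testing against Gram-positive and Gram-negative strains. Plates were incubated at 35 °C for 18–24 h. The MIC was read as the lowest concentration giving complete inhibition of visible bacterial growth.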

Staphylococcus aureus [3] = test: Antibacterial activity against methicillin-sensitive Staphylococcus aureus 10-11 after 18 to 24 hrs by NCCLS method; outline: as §1
Staphylococcus aureus [4] = test: Antibacterial activity against methicillin-sensitive Staphylococcus aureus 10-13 after 18 to 24 hrs by NCCLS method; outline: as §1
Staphylococcus aureus [5] = test: Antibacterial activity against methicillin-sensitive Staphylococcus aureus 10-14 after 18 to 24 hrs by NCCLS method; outline: as §1
Staphylococcus aureus [6] = test: Antibacterial activity against methicillin-resistant Staphylococcus aureus 10-11 after 18 to 24 hrs by NCCLS method
Outline: (§2)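 Incubated at 35 °C for 18–24 h under NCCLS (M100-S11) standards. MIC was read as the lowest concentration giving complete inhibition of visible bacterial growth.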

Staphylococcus aureus [7] = test: Antibacterial activity against methicillin-resistant Staphylococcus aureus 10-13 after 18 to 24 hrs by NCCLS method; outline: as §2
Staphylococcus aureus [8] = test: Antibacterial activity against methicillin-resistant Staphylococcus aureus 10-15 after 18 to 24 hrs by NCCLS method; outline: as §2
[9] = system: Staphylococcus epidermidis; test: Antibacterial activity against methicillin-sensitive Staphylococcus epidermidis 10-11 after 18 to 24 hrs by NCCLS method; outline: as §1
[10] = system: Staphylococcus epidermidis; test: Antibacterial activity against methicillin-sensitive Staphylococcus epidermidis 10-15 after 18 to 24 hrs by NCCLS method; outline: as §2
[11] = system: Staphylococcus epidermidis; test: Antibacterial activity against methicillin-resistant Staphylococcus epidermidis 10-10 after 18 to 24 hrs by NCCLS method; outline: as §2
[12] = system: Staphylococcus epidermidis; test: Antibacterial activity against methicillin-resistant Staphylococcus epidermidis 10-13 after 18 to 24 hrs by NCCLS method; outline: as §2
Enterococcus faecalis [13] = test: Antibacterial activity against Enterococcus faecalis 10-5 after 18 to 24 hrs by NCCLS method; outline: as §1
Enterococcus faecalis [14] = test: Antibacterial activity against Enterococcus faecalis 10-6 after 18 to 24 hrs by NCCLS method; outline: as §1
Enterococcus faecalis [15] = test: Antibacterial activity against Enterococcus faecalis 10-7 after 18 to 24 hrs by NCCLS method; outline: as §1
Enterococcus faecium [16] = test: Antibacterial activity against Enterococcus faecium 10-6 after 18 to 24 hrs by NCCLS method; outline: as §1
Enterococcus faecium [17] = test: Antibacterial activity against Enterococcus faecium 10-9 after 18 to 24 hrs by NCCLS method; outline: as §1
Streptococcus pneumoniae [18] = test: Antibacterial activity against Streptococcus pneumoniae 10-1 after 18 to 24 hrs by NCCLS method; outline: as §1
Streptococcus pneumoniae [19] = test: Antibacterial activity against Streptococcus pneumoniae 10-6 after 18 to 24 hrs by NCCLS method; outline: as §1
Escherichia coli [20] = test: Antibacterial activity against Escherichia coli ATCC 25922 after 18 to 24 hrs by NCCLS method; outline: as §1
Escherichia coli [21] = test: Antibacterial activity against Escherichia coli 10-1 after 18 to 24 hrs by NCCLS method; outline: as §1
Escherichia coli [22] = test: Antibacterial activity against Escherichia coli 10-2 after 18 to 24 hrs by NCCLS method; outline: as §1
Escherichia coli [23] = test: Antibacterial activity against Escherichia coli 10-3 after 18 to 24 hrs by NCCLS method; outline: as §1
Escherichia coli [24] = test: Antibacterial activity against extended spectrum beta-lactamases producing Escherichia coli 10-2 after 18 to 24 hrs by NCCLS method; outline: as §1
Escherichia coli [25] = test: Antibacterial activity against extended spectrum beta-lactamases producing Escherichia coli 10-3 after 18 to 24 hrs by NCCLS method; outline: as §1
Escherichia coli [26] = test: Antibacterial activity against extended spectrum beta-lactamases producing Escherichia coli 10-4 after 18 to 24 hrs by NCCLS method; outline: as §1
Klebsiella pneumoniae [27] = test: Antibacterial activity against Klebsiella pneumoniae 10-2 after 18 to 24 hrs by NCCLS method; outline: as §1
Klebsiella pneumoniae [28] = test: Antibacterial activity against Klebsiella pneumoniae 10-3 after 18 to 24 hrs by NCCLS method; outline: as §1
Klebsiella pneumoniae [29] = test: Antibacterial activity against Klebsiella pneumoniae 10-4 after 18 to 24 hrs by NCCLS method; outline: as §1
Klebsiella pneumoniae [30] = test: Antibacterial activity against extended spectrum beta-lactamases producing Klebsiella pneumoniae 10-1 after 18 to 24 hrs by NCCLS method; outline: as §1
Klebsiella pneumoniae [31] = test: Antibacterial activity against extended spectrum beta-lactamases producing Klebsiella pneumoniae 10-2 after 18 to 24 hrs by NCCLS method; outline: as §1
Klebsiella pneumoniae [32] = test: Antibacterial activity against extended spectrum beta-lactamases producing Klebsiella pneumoniae 10-3 after 18 to 24 hrs by NCCLS method; outline: as §1
Pseudomonas aeruginosa [33] = test: Antibacterial activity against Pseudomonas aeruginosa 10-5 after 18 to 24 hrs by NCCLS method; outline: as §1
Pseudomonas aeruginosa [34] = test: Antibacterial activity against Pseudomonas aeruginosa 10-9 after 18 to 24 hrs by NCCLS method; outline: as §1
Pseudomonas aeruginosa [35] = test: Antibacterial activity against Pseudomonas aeruginosa 10-12 after 18 to 24 hrs by NCCLS method; outline: as §1
Pseudomonas aeruginosa [36] = test: Antibacterial activity against Pseudomonas aeruginosa 10-15 after 18 to 24 hrs by NCCLS method; outline: as §1
Pseudomonas aeruginosa [37] = test: Antibacterial activity against Pseudomonas aeruginosa 10-18 after 18 to 24 hrs by NCCLS method; outline: as §1
Pseudomonas aeruginosa [38] = test: Antibacterial activity against Pseudomonas aeruginosa 10-20 after 18 to 24 hrs by NCCLS method; outline: as §1

In the case of `O=C(O)c1cn(C2CC2)c2cc(N3CCN(Cc4ccc5c(c4)OCCO5)CC3)c(F)cc2c1=O`, the MIC [1] is reported as 2 µg/mL (≈ 4.17 µM), the MIC (Staphylococcus aureus [2]) is reported as 0.125 µg/mL (≈ 0.261 µM) and the MIC (Staphylococcus aureus [3]) is reported as 0.25 µg/mL (≈ 0.521 µM). The MIC (Staphylococcus aureus [4]) was 0.25 µg/mL (≈ 0.521 µM), the MIC (Staphylococcus aureus [5]) was 0.5 µg/mL (≈ 1.04 µM) and the MIC (Staphylococcus aureus [6]) was 16 µg/mL (≈ 33.4 µM). It also gave an MIC (Staphylococcus aureus [7]) of 16 µg/mL (≈ 33.4 µM), an MIC (Staphylococcus aureus [8]) of 4 µg/mL (≈ 8.34 µM) and an MIC [9] of 0.5 µg/mL (≈ 1.04 µM). It also gave an MIC [10] of 8 µg/mL (≈ 16.7 µM), an MIC [11] of 8 µg/mL (≈ 16.7 µM) and an MIC [12] of 16 µg/mL (≈ 33.4 µM). The MIC (Enterococcus faecalis [13]) was 4 µg/mL (≈ 8.34 µM), the MIC (Enterococcus faecalis [14]) was 32 µg/mL (≈ 66.7 µM) and the MIC (Enterococcus faecalis [15]) was 32 µg/mL (≈ 66.7 µM). It also gave an MIC (Enterococcus faecium [16]) of 2 µg/mL (≈ 4.17 µM), an MIC (Enterococcus faecium [17]) of 32 µg/mL (≈ 66.7 µM) and an MIC (Streptococcus pneumoniae [18]) of 1 µg/mL (≈ 2.09 µM). It also gave an MIC (Streptococcus pneumoniae [19]) of 32 µg/mL (≈ 66.7 µM), an MIC (Escherichia coli [20]) of 0.125 µg/mL (≈ 0.261 µM) and an MIC (Escherichia coli [21]) of over 128 µg/mL. It also gave an MIC (Escherichia coli [22]) of 128 µg/mL (≈ 267 µM), an MIC (Escherichia coli [23]) of 16 µg/mL (≈ 33.4 µM) and an MIC (Escherichia coli [24]) of over 128 µg/mL. For the same compound, the MIC (Escherichia coli [25]) was over 128 µg/mL, the MIC (Escherichia coli [26]) was 128 µg/mL (≈ 267 µM) and the MIC (Klebsiella pneumoniae [27]) was over 128 µg/mL. The MIC (Klebsiella pneumoniae [28]) was 8 µg/mL (≈ 16.7 µM), the MIC (Klebsiella pneumoniae [29]) was over 128 µg/mL and the MIC (Klebsiella pneumoniae [30]) was over 128 µg/mL. For the same compound, the MIC (Klebsiella pneumoniae [31]) was over 128 µg/mL, the MIC (Klebsiella pneumoniae [32]) was over 128 µg/mL and the MIC (Pseudomonas aeruginosa [33]) was 16 µg/mL (≈ 33.4 µM). The MIC (Pseudomonas aeruginosa [34]) was 64 µg/mL (≈ 133 µM), the MIC (Pseudomonas aeruginosa [35]) was 16 µg/mL (≈ 33.4 µM) and the MIC (Pseudomonas aeruginosa [36]) was 32 µg/mL (≈ 66.7 µM). The MIC (Pseudomonas aeruginosa [37]) was 16 µg/mL (≈ 33.4 µM) and the MIC (Pseudomonas aeruginosa [38]) was 32 µg/mL (≈ 66.7 µM).
